Sampled rows, rich in hits. Any-hit rate of the full collection: about 1.6%.
A1 inh = inhibitors of the anti-apoptotic protein A1, read as caspase activation; MEF A1-2A-BIM cells, Caspase-Glo 3/7 luminescence, 3 h; percent of clofoctol response, vehicle zero; AID 2462; 330,000 compounds, 0.066% hits; caspase activation, % (concentration not given with the values);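 active means over half of replicate activation scores above 10%, or exactly half above 10 with the replicate mean above 10; inconclusive means replicate mean below 10 yet half the replicates above 10; inactive means over half of replicates below 10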
H9c2 TAG inh = reduces triacylglycerol accumulation in H9c2 cells. Nile Red lipid (TAG) fluorescence; cells loaded with 200 µM oleic acid. AID 651582. inhibition, % at 12.5 µM. 230,000 compounds, 0.66% hits;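 active means pattern-corrected inhibition of lipid staining of at least 50% with the nuclear-stain viability signal not falling by more than 50%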;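 further: 0% = DMSO wells and 100% = triacsin C control wells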
SR-BI uptake up = activators of SR-BI mediated HDL lipid uptake. CHO ldlA[mSR-BI] cells, DiI-HDL uptake fluorescence, 3 h; 100 = double the neutral-control signal. 320,000 compounds, 0.096% hits. activation, % at 12.5 µM;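 active means mean replicate activation of at least 60% and every replicate at or above 60%; inconclusive means mean or all-replicate condition met, but not both; inactive means mean below 60% and not all replicates reaching 60%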;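 further: 0% = median plate neutral-control signal and 100% = twice that signal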
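Material: SR-BI-overexpressing, LDLR-lacking CHO cells | Dosing: Single compound concentration, delivered by pin transfer | Probe or stimulus: Labelled HDL, 10 µg/mL | Signal: Bottom-read cell fluorescence after medium removal, ex 550/em 595 nm | Schedule: 3 h, 37 °C | Evaluation: HDL uptake via cellular fluorescence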
SR-BI HDL uptake = blocks mouse SR-BI lipid uptake from DiI-HDL | Q61009 | ldlA[mSR-BI] CHO cells, DiI-HDL uptake fluorescence, 3 h | inhibition, % at 12.5 µM | 320,000 compounds, 0.96% hits;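 active means mean replicate inhibition of at least 70% and a set share of replicates each scoring 70 or more; inconclusive means meets just one of the two criteria; inactive means fails both criteria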;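 further: 0% = median of neutral control wells and 100% = median of positive control wells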
Target sequence (Q61009 whole entry, looked up): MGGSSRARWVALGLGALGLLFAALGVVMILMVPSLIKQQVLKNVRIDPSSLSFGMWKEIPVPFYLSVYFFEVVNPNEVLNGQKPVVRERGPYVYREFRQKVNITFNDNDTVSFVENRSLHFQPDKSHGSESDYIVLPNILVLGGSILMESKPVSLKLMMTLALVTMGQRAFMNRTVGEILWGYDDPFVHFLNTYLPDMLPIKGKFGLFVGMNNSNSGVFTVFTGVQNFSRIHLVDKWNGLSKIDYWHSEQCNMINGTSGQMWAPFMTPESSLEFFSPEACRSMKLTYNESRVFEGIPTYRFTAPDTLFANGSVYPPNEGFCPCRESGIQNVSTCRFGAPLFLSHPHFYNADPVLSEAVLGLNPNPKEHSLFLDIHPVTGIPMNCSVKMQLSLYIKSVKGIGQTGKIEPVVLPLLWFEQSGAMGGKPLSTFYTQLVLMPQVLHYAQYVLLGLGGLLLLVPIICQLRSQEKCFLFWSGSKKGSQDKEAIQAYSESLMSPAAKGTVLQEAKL
Vif imaging = inhibitors of HIV Vif; HEK293T cells, Vif self-association by quenched fluorescence, imaging, 24 h; inhibition, % at 7.49 µM; 340,000 compounds, 0.35% hits; AID 602346; in the data active means inhibition above about 50%, passing the limit was not always enough; inconclusive means no clear call, values can overlap the other calls; inactive means below about 31%
Active calls of the source: *; ? = inconclusive; nt = no result shown.

SMILES	A1 inh	H9c2 TAG inh	SR-BI uptake up	SR-BI HDL uptake	Vif imaging
CCOc1cc(/C=N/NC(=O)c2ccc(N(C)S(=O)(=O)c3ccccc3)cc2)ccc1OC	0.4	nt	-72.8	72.8*	2.7
NC(=S)N/N=C/c1ccccc1[N+](=O)[O-]	0.2	4.8	-12.7	12.7	4.9
O=C(O)c1ccc(CNC(=O)C23CC4CC(CC(C4)C2)C3)cc1	0.5	nt	37.4	-37.4	4.4
CN(C(=O)COC(=O)c1ccc(S(=O)(=O)N2CCOCC2)cc1)c1ccccc1	-0.1	-6.3	70.0*	-70.0	0.1
COc1ccccc1C(=O)COC(=O)c1cc([N+](=O)[O-])ccc1N1CCOCC1	-1.0	7.3	-85.1	85.1*	-2.7
CC1(C)CC(=O)c2cc(OCC(=O)N3CCN(c4ccccc4F)CC3)ccc2O1	-0.4	nt	-24.0	24.0	0.0
Cc1cc(NS(=O)(=O)c2ccc(NC(=O)CSc3nc4ncccc4[nH]3)cc2)nc(C)n1	0.1	14.7	nt	nt	nt
CN(C)CCCNc1nc2cc(-c3ccc4c(ccn4C)c3)sc2c(=O)n1C	nt	12.7	nt	nt	nt
COC(=O)C1=C(C)N(Cc2ccco2)C(=O)/C1=C\c1ccc([N+](=O)[O-])cc1	0.5	-2.6	-18.9	18.9	-4.3
CCCC1(C2CCCC2)NC(=O)NC1=O (configuration not stated)	nt	7.1	11.2	-11.2	96.8*
CCN(CC)c1ccc(C2Nc3cccc4cccc(c34)N2)c(O)c1	-0.3	nt	-114.0	114.0*	-0.3
COc1cccc(-c2nc(NC3CCCC3)c3ccccc3n2)c1O	-0.2	nt	-82.5	82.5*	-10.7
CN(/C(=N\S(=O)(=O)c1ccccc1)C(F)(F)F)c1ccccc1	0.4	-0.6	nt	nt	64.2*
CCOC(=O)c1cc(NC(=O)N(CC)C2CCCCC2)c(C)nc1C	0.7	nt	-76.5	76.5*	-3.7
Cc1c(Cl)c(C(=O)N2CCCCCC2)nn1C	0.2	-9.8	-11.9	11.9	-3.1
CC(=O)c1cccc(NC(=O)/C=C/c2ccc(S(=O)(=O)N3CCOCC3)cc2)c1	0.6	23.3	-72.1	72.1*	nt
NC(=O)NOCc1ccccc1F	-0.4	nt	12.3	-12.3	-3.5
Clc1ccc(-n2nnnc2Sc2ncnc3sccc23)cc1	0.5	20.0	23.7	-23.7	184.1*
CSCCC(NC(=O)c1ccccc1Cl)C(=O)N1CCC1 (configuration not stated)	0.1	2.8	17.2	-17.2	-3.0
CC(C)/C(C=O)=C(/NC1CCCCC1)c1ccccc1	0.8	-1.0	7.9	-7.9	-15.7
O=c1c2c(nc3n1CCS3)c1cc(F)ccc1n2Cc1cc(=O)n2cc(Cl)ccc2n1	-0.5	nt	nt	nt	nt
COc1ccc(C=C2C=C(C(C)(C)C)C(=O)C(C(C)(C)C)=C2)cc1OC	10.9*	nt	-9.1	9.1	2.3
COc1cc(Nc2nc(-c3ccccc3)c3cc(C)ccc3n2)cc(OC)c1OC	0.7	6.6	-71.9	71.9*	-9.0
CCN(CC)S(=O)(=O)c1ccc2c(c1)C(=NO)c1cc(S(=O)(=O)N(CC)CC)ccc1-2	-0.2	53.4*	-32.9	32.9	-21.6
CCc1cc(C(=O)N(CCCOC)c2c(N)n(Cc3ccccc3)c(=O)[nH]c2=O)sc1C	0.3	13.2	-18.8	18.8	-6.8
SMILES	A1 inh	H9c2 TAG inh	SR-BI uptake up	SR-BI HDL uptake	Vif imaging
CCCn1c2ccc(/C(C)=N\O)cc2c2cc(/C(C)=N/O)ccc21	-0.2	3.6	-100.7	100.7*	6.9
NNC(=O)c1ccc2[nH]c3c(c2c1)CCCC3	-1.0	5.0	-6.5	6.5	6.7
COCCN(C(=O)Cc1cccs1)C(C(=O)NCc1ccc(OC)cc1)c1ccc(C)cc1 (configuration not stated)	-0.2	nt	4.3	-4.3	111.6*
Cc1ccc(NS(=O)(=O)c2ccc3c(c2)n(C)c(=O)n3C)cc1	0.1	nt	135.3*	-135.3	-3.2
CC[C@@H](C)[C@H](CN[C@H](CNC)C(C)C)NC[C@@H](C)c1ccc(CC(C)C)cc1	0.2	126.6*	14.9	-14.9	2.2
CC1(C(=O)NCc2cccs2)Cc2c(-c3ccccc3)ccnc2O1 (configuration not stated)	nt	4.0	nt	nt	nt
